Screening data as filed in PubChem.
An excerpt weighted towards active compounds, which were near 2.7% of everything screened.
Tb hexokinase – blocks Trypanosoma brucei hexokinase 1 activity; recombinant TbHK1, G6PDH-coupled NADH A340; inhibition, % at 10 µM; 0.11% of 220,000 active; AID 1430;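 active means inhibition of 50% or more in the single-dose primary screen; inactive means inhibition below 50%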
Hck-Nef inh – inhibitors of human Hck kinase activated by Nef. Recombinant Hck-YEEI plus Nef, Z-Lyte FRET kinase assay. inhibition, % at 20 µM. 0.68% of 220,000 active. AID 463187;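 active means Hck-Nef kinase inhibition above about 50%, limit read from the data; inactive means inhibition below that limit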;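 further: 0% = DMSO with Hck plus Nef and 100% = Hck alone without Nef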
Mdm2 ligase inh – inhibitors of human Mdm2 E3 ubiquitin ligase; Q00987; cell-based MDM2 ubiquitination luciferase reporter, 2 h; 0 = plate control, 100 = twice control, blank-subtracted; signal enhancement, % at 5 µM; 0.11% of 210,000 active; AID 1230;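 active means signal enhancement of 30% or more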;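 further: luminescence tracks abundance of the self-degrading MDM2-luciferase fusion protein; higher signal means inhibition of MDM2 E3 ligase activity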
Target sequence (Q00987 whole entry, looked up, the tested form may be a part): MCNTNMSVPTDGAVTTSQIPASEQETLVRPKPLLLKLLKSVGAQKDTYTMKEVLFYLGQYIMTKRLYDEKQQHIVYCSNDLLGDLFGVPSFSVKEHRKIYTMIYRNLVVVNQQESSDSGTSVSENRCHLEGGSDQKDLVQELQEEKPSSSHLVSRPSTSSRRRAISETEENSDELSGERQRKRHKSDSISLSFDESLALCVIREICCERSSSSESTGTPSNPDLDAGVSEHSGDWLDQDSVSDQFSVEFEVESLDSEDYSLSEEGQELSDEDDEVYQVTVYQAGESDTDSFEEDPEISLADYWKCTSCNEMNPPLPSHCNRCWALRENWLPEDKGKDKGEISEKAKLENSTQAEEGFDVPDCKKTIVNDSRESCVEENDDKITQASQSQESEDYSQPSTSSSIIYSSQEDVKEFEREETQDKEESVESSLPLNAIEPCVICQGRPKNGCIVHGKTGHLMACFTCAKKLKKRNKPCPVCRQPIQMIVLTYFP
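System: stable MDM2–luciferase fusion reporter cells / Input: 2000 cells seeded into each well / Schedule: 4 h settle plus 2 h compound, 37 °C / Compound: single-point 5 µM / Buffer or medium: cells held in DMEM / Benchmarks: control and blank well means / Evaluation: percent signal gain over controls, blank-subtracted / Measured by: luciferase luminescence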
14-3-3 Bad inh – disrupts binding of bovine 14-3-3 zeta to phospho-Bad peptide; AID 781; 0.71% of 220,000 active; inhibition, % at 21.7 µM; TR-FRET 14-3-3zeta/Dy647-pBad peptide displacement, 1 h; P63103;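 active means inhibition above about 70%, limit read from the data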;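 further: 0% = full 14-3-3 plus peptide FRET controls and 100% = background without 14-3-3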
Wee1 stabilizer – blocks degradation of human Wee1 kinase. P30291. HeLa Luc-Wee1K328M stability, luciferase luminescence; 100% = proteasome inhibitor MG132 effect. AID 1321. reporter increase, % at 5 µM. 1.2% of 220,000 active;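 active means activation above the mean of all tested compounds plus 3 SD, set per screening run, cut at about 8.8% in these data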;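 further: cells exposed to compound for 20 h before luminescence read; 0% = DMSO alone and 100% = MG132 at 30 µM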
The depositor's hits bear a star; . = no result shown; [ ] = another dose, or the depositor's remark.

SMILES | Tb hexokinase | Hck-Nef inh | Mdm2 ligase inh | 14-3-3 Bad inh | Wee1 stabilizer
CCOC(=O)c1cnn(-c2cc(C)nc3c(-c4ccccc4)cnn23)c1N | 41.2 | 0.0 | 2.9 | -2.9 | 10.8*
CCOC(=O)CNC(=O)Nc1ccccc1C(=O)OC | -12.1 | 9.7 | -15.8 | -2.8 | -0.5
CC(C)(C)c1ccc(Oc2ncccc2NC(=O)c2cccs2)cc1 | -7.0 | 4.7 | -16.8 | 0.3 | -1.1
Cc1cc(C)n(-c2nnc3c4ccccc4n(C)c3n2)n1 | -31.7 | 22.6 | -21.1 | -5.3 | 7.6
Cc1ccc(NC(=O)CC(NCC2CCCO2)C(=O)O)cc1C (stereo not given) | 4.9 | -18.5 | -7.9 | -12.9 | 3.8
CC(=O)Nc1ccc(S(=O)(=O)Nc2ccc(S(=O)(=O)N3CCCC3)cc2)cc1 | 3.2 | -8.6 | 0.5 | -4.5 | 9.2*
O=C(CNS(=O)(=O)c1ccccc1)Nc1cccc([N+](=O)[O-])c1 | -2.1 | 0.5 | -3.5 | -3.5 | -0.5
CC(=O)C1=C(O)C(=O)N(c2ccc(Br)cn2)C1c1ccc(Br)cc1 (stereo not given) | -36.9 | 20.9 | -6.3 | 5.6 | 10.5*
CCCCN(C)C(=O)C1CCN(CCCc2ccccc2)CC1 | 3.8 | 1.5 | -5.5 | 79.6* | -2.3
Cc1ccc(CSc2nccc(-c3c(C)nc4ccccn34)n2)cc1 | -52.3 | 10.4 | -14.9 | -5.7 | -0.5
O=C1CCCC2=C1C(c1ccco1)Nc1ccc3ccccc3c12 (stereo not given) | 11.8 | 14.4 | -14.2 | 72.5*[fluorescence artefact?] | -2.2
CCOC(=O)c1sc2nc(-c3ccccc3)ccc2c1N | -2.8 | 0.1 | -26.3 | 1.9 | 10.5*
O=S(=O)(NCC1CCCO1)c1ccc(Cl)nc1 (stereo not given) | -10.2 | -1.8 | -13.0 | 2.3 | 0.1
CCN(CC(=O)Nc1ccc2c(c1)OCO2)Cc1nc2ccccc2c(=O)[nH]1 | -1.5 | 6.3 | 6.6 | -2.1 | -1.3
CC(Cc1ccccc1)N/C=C1\CC(=O)NC1=O (stereo not given) | 0.8 | 1.8 | -0.8 | -4.3 | 1.2
COc1ccc2cc3c(N)nn(C(=O)c4ccc(Cl)c([N+](=O)[O-])c4)c3nc2c1 | -17.0 | 5.4 | . | 73.8*[fluorescence artefact?] | 0.1
CC(NC(=O)c1sc2cc([N+](=O)[O-])ccc2c1Cl)C(C)(C)C (stereo not given) | 24.8 | -0.6 | -24.4 | 20.2 | 9.0*
CCOCCCNc1nc2ccccc2[nH]1 | -0.7 | 1.1 | -9.1 | -5.4 | 10.3*
Cc1ccc(/C=N/NC(=O)Cn2nc(C)c([N+](=O)[O-])c2C)o1 | -11.2 | 11.3 | -27.3 | 3.1 | 9.6*
Cc1cccc(NC(=O)COc2ccc(/C=C\c3[nH]c(=O)[nH]c(=O)c3[N+](=O)[O-])cc2)c1 | -7.1 | 61.6* | -7.5 | 1.2 | -2.8
COc1ccc2c(c1)O[C@H](c1ccc3c(c1)OCO3)[C@@H](OC(=O)Nc1cc(OC)c(OC)c(OC)c1)C2=O | -3.6 | -5.6 | . | 80.6*[fluorescence artefact?] | 2.8
Cc1c(O)c(CN(C)C)cc2c1oc(=O)c1ccccc12 | -20.6 | 5.3 | -5.6 | -0.8 | -0.9
CC1(c2ccccc2)CC(C)(C)N2C(=O)C3(C(C#N)=C(N)Oc4cc(O)ccc43)c3cccc1c32 (stereo not given) | -22.9 | 0.3 | 4.0 | -3.5 | 0.9
COc1ccc(-c2nc(NC(=O)C3=NN(c4cccc(C)c4)C(=O)CC3)sc2C)cc1 | -11.3 | -6.2 | -9.7 | -6.0 | 2.2
COc1ccc(OC)c(C(=O)CSc2nccc(-c3ccc(Br)cc3)n2)c1 | 4.0 | 0.3 | -17.4 | -0.8 | -3.1
SMILES | Tb hexokinase | Hck-Nef inh | Mdm2 ligase inh | 14-3-3 Bad inh | Wee1 stabilizer
NC(=O)C(CC(=O)O)NC(=O)[C@@H]1CCOc2c(I)cc([N+](=O)[O-])cc2C(=O)N[C@@H](CCC(=O)O)C(=O)N[C@@H](CO)C(=O)N1 (stereo not given in full) | -2.7 | -0.2 | . | 9.3 | 8.8*
CCCn1nc(-c2nnc(-c3ccc(C)c(C)c3)o2)c2ccccc2c1=O | -11.5 | 1.3 | -5.9 | -0.6 | 0.9
c1ccc2[nH]c3cc4ncnc4cc3nc2c1 | -18.9 | 12.4 | -18.7 | -3.1 | 1.0
CC(C)OCCCn1c(-c2ccco2)nc2nc3ccccc3nc21 | -17.7 | 131.5* | -16.1 | -11.3 | -3.0
CN1CCN(C(=O)c2cnn3c(C(F)(F)F)cc(-c4ccc5c(c4)OCO5)nc23)CC1 | -19.8 | 0.4 | -19.9 | 13.4 | -0.5
O=S(=O)(Cc1ccccc1Cl)NCCOc1ccccc1 | 40.6 | 2.5 | -0.5 | -34.4 | 9.0*
O=C1CCCCC1C(Nc1ccc(Cl)cc1)c1ccccc1 (stereo not given) | 3.2 | 0.1 | -29.0 | -10.5 | 9.5*
CSc1nsc(SCC(=O)N2CCCCC2)n1 | 1.2 | 14.7 | -2.4 | -0.4 | -1.4
CCN(CC)C(=O)C1CCN(S(=O)(=O)c2ccc(C3CNC(=O)C3)cc2)CC1 (stereo not given) | -5.2 | 20.8 | -8.5 | 7.7 | 0.9
COc1cccc(NC(=S)N2CCN(C/C=C/c3ccccc3)CC2)c1 | -2.1 | -0.4 | -1.8 | 6.5 | 0.5
Cc1csc(NC(=O)Nc2ccc(Cl)cc2)n1 | -9.1 | 2.1 | 1.3 | -6.7 | 8.9*
Cc1ccc(C)c(S(=O)(=O)Nc2ccc(O)cc2)c1 | 5.9 | 0.2 | -11.6 | -3.3 | -1.2
CSCC[C@H](NC(=O)OC(C)(C)C)c1nnc(SCC(=O)Nc2c(C)cccc2C)o1 | 51.3* | 1.9 | -5.5 | -2.0 | -3.8
Cn1c(COc2cccc3ccccc23)nnc1SCC(=O)OC1CCCCC1 | -8.3 | 22.2 | . | 4.5 | 9.5*
O=C(NN=C1C2CC3CC(C2)CC1C3)c1cccs1 | -4.6 | 0.4 | . | -3.3 | 9.5*
COc1ccc2c(c1)O[C@H](c1ccc3c(c1)OCO3)[C@@H](OC(=O)N[C@H](C)C1CCCCC1)C2=O | -0.9 | 4.6 | . | 92.4* | -1.2
O=C(N/N=C1/C(=O)c2cccc3cccc1c23)c1ccc(Cl)cc1 | -19.5 | 21.0 | -7.4 | 84.7*[fluorescence artefact?] | -0.5
Cc1cc(=O)oc2cc3c(cc12)OCCN3 | -20.9 | 106.6* | -5.9 | -18.3 | 0.6
O=S(=O)(Nc1ccc2cn[nH]c2c1)c1ccc(Cl)s1 | -4.3 | -10.2 | -7.6 | 85.0* | 1.5
COc1cc(C=O)ccc1OCCCOc1ccc([N+](=O)[O-])cc1 | -9.2 | -0.2 | . | 5.1 | 9.9*
COc1ccc(CC(=O)NNS(=O)(=O)c2ccc(F)cc2)cc1OC | -3.0 | 18.0 | -5.5 | -20.0 | 8.9*
CC1CCCCC12NC(=O)N(CC(=O)NC(=O)NCc1ccco1)C2=O (stereo not given) | -6.3 | -0.4 | -12.1 | -20.7 | -0.1
Cc1ccc2c(c1)sc1nc(=O)n(-c3ccccc3)c(=O)n12 | -1.7 | -2.1 | -13.3 | -2.5 | 9.0*
COc1cccc([C@@H]2Oc3ccc(OC)cc3C(=O)[C@H]2OC(=O)Nc2cc(OC)c(OC)c(OC)c2)c1 | -11.2 | 4.0 | . | 8.1 | -1.1
